# Experimental data taken from ChEMBL document CHEMBL4118025, “ent-Abietane and Tigliane Diterpenoids from the Roots of Euphorbia fischeriana and Their Inhibitory Effects against Mycobacterium smegmatis” (2017).
# System: Mycolicibacterium smegmatis
# Experiment: Antimycobacterial activity against Mycobacterium smegmatis after 24 hrs by microplate alamar blue assay
# Type: functional
# In short: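 Alamar blue viability read-out in 96-well microplates, following an earlier described method; test materials dissolved in DMSO at an initial 0.4 mg/mL; kanamycin positive control at 0.1 mg/mL; M. smegmatis strain preincubated 48 h before incubation with test materials.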
row,Compound,MIC [µg/mL]
1,CC1=C2[C@@H](OC1=O)C(=O)[C@H]1[C@]3(C)CCCC(C)(C)[C@H]3CC[C@@]1(O)[C@H]2O,300
2,CC1=C2[C@@H](O)[C@@]3(O)CC[C@@H]4C(C)(C)CCC[C@@]4(C)[C@@H]3[C@@H](O)[C@H]2OC1=O,> 400
3,CC1(C)CCC[C@]2(C)[C@@H]1CC[C@@]13O[C@@H]1C1=C(CO)C(=O)OC1=C[C@@H]23,100
4,CC1(C)CCC[C@]2(C)[C@@H]1C[C@H](O)C1=CC3=C(CO)C(=O)O[C@]3(O)[C@H](O)[C@H]12,> 400
5,CC1=C2C=C3[C@@H](O)C[C@@H]4C(C)(C)CCC[C@@]4(C)[C@@H]3[C@@H](O)[C@@]2(O)OC1=O,400
6,CC(=O)O[C@@]12C[C@@H](C)[C@@]3(O)[C@@H](C=C(C=O)C[C@]4(O)C(=O)C(C)=C[C@@H]34)[C@@H]1C2(C)C,> 400
7,CC(=O)O[C@@]12C[C@@H](C)[C@@]3(O)[C@@H](C=C(CO[C@@H]4O[C@H](CO)[C@@H](O)[C@H](O)[C@H]4O)C[C@]4(O)C(=O)C(C)=C[C@@H]34)[C@@H]1C2(C)C [FISCHEROSIDES A],> 400
8,CC(=O)O[C@@]12C[C@@H](C)[C@@]3(O)[C@@H](C=C(CO[C@@H]4O[C@H](CO)[C@@H](OC(=O)c5cc(O)c(O)c(O)c5)[C@H](O)[C@H]4O)C[C@]4(O)C(=O)C(C)=C[C@@H]34)[C@@H]1C2(C)C,> 400
9,CC(=O)O[C@@]12C[C@@H](C)[C@@]3(O)[C@@H](C=C(CO[C@@H]4O[C@H](CO)[C@@H](O)[C@H](OC(=O)c5cc(O)c(O)c(O)c5)[C@H]4O)C[C@]4(O)C(=O)C(C)=C[C@@H]34)[C@@H]1C2(C)C,> 400
10,CC1=C2C(=C[C@H]3[C@]4(C)CCCC(C)(C)[C@H]4CC[C@]34O[C@H]24)OC1=O,> 400
11,CC(=O)O[C@@]12C[C@@H](C)[C@@]3(O)[C@@H](C=C(C(=O)O)C[C@]4(O)C(=O)C(C)=C[C@@H]34)[C@@H]1C2(C)C,> 400
12,CC1(C)CCC[C@]2(C)[C@@H]1CC[C@]1(O)[C@H](O)C3=C(CO)C(=O)OC3=C[C@@H]21,> 400
13,CC(=O)O[C@@]12C[C@@H](C)[C@@]3(O)[C@@H](C=C(CO)C[C@]4(O)C(=O)C(C)=C[C@@H]34)[C@@H]1C2(C)C [PROSTRATIN],> 400
14,CC1(C)C(=O)CC[C@]2(C)[C@@H]1C[C@H](O)C1=CC3=C(CO)C(=O)O[C@@H]3[C@@H](O)[C@H]12,> 400
15,CC1(C)C(=O)CC[C@]2(C)[C@@H]1CCC1=CC3=C(CO)C(=O)O[C@@H]3[C@@H](O)[C@H]12,> 400
16,NC[C@H]1O[C@H](O[C@H]2[C@H](O)[C@@H](O[C@H]3O[C@H](CO)[C@@H](O)[C@H](N)[C@H]3O)[C@H](N)C[C@@H]2N)[C@H](O)[C@@H](O)[C@@H]1O [KANAMYCIN],10
17,CC1(C)CCC[C@]2(C)[C@@H]1CCC1=CC3=C(CO)C(=O)O[C@]3(O)[C@H](O)[C@H]12,200
18,CC1(C)CCC[C@]2(C)[C@@H]1CC[C@@]13O[C@@H]1C1=C(CO)C(=O)O[C@]14O[C@@H]4[C@@H]23,1.5
19,CC(=O)O[C@@]12C[C@](C)(O)[C@H]3[C@@H](C=C(CO)C[C@]4(O)C(=O)C(C)=C[C@@H]34)[C@@H]1C2(C)C,> 400
20,CC(=O)O[C@@]12[C@H](O)[C@@H](C)[C@@]3(O)[C@@H](C=C(CO)C[C@]4(O)C(=O)C(C)=C[C@@H]34)[C@@H]1C2(C)C,> 400
21,CC1=C[C@H]2[C@@]3(O)[C@H](C)CC(=O)[C@@H](C(C)C)[C@@H]3C=C(CO)C[C@]2(O)C1=O,> 400
